Most compounds without a hit are left out; they make up all but 1.2% or so of the library.
ARFGAP1 inhibitor: inhibitors of rat ARFGAP1 GAP activity, primary screen, biochemical, fluorescence polarization, GDP tracer; ADP-ribosylation factor GTPase-activating protein 1 (Rattus norvegicus), Q62848; Arfgap1-stimulated ARF1 GTP hydrolysis, GDP FP detection; inhibition, % at 16.5 µM; 360,000 compounds, 0.26% hits; AID 651572, 2012;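 active = inhibition above a per-plate limit, mean inhibition of low control wells plus 3 SD, cut at about 25% in these data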;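 note: 0% = DMSO wells with enzyme and 100% = wells lacking Arfgap1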
Target sequence (Q62848 1-136 limits assumed): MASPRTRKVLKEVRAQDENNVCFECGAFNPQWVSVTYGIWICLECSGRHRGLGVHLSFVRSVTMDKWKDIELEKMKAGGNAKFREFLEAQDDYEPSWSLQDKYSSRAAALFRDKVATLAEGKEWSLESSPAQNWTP
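Assay system: Rat Arfgap1 GAP domain (His6, aa 1-136), purified enzyme | Buffer or medium: HEPES 25 mM pH 7.5, NaCl 150 mM, MgCl2, DTT | Schedule: GTP hydrolysis reaction 2 h at 25 °C | Signal: FP of antibody-bound GDP Alexa 633 tracer, ex 620/em 688 nm | Measure: Percent inhibition of Arfgap1-stimulated GTP hydrolysis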
IDE cell activ: human IDE activators in live cells, primary screen, fluorescence polarization, HEK cells, FAbeta-B substrate. activation, % at 5.96 µM. FAbeta-B cleavage; 0% vehicle, 100% cell-free pure enzyme wells. AID 493087, 2011. 340,000 compounds, 0.073% hits;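 active = activation above the mean of all tested compounds plus 3 SD, set per screening campaign, cut at about 17% in these data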
ASAP1 GAP inh: inhibitors of human ASAP1 ArfGAP activity, primary screen, biochemical, fluorescence polarization | inhibition, % at 16.5 µM | Arf-GAP with SH3 domain, ANK repeat and PH domain-containing protein 1 (Homo sapiens), … | 360,000 compounds, 0.19% hits | ASAP1-stimulated ARF1 GTP hydrolysis, GDP FP detection | AID 624377, 2012; in the data active = inhibition above about 25%;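 note: 0% = vehicle with enzyme and substrate and 100% = no enzyme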
Target sequence (Q9ULH1 325-724 limits assumed): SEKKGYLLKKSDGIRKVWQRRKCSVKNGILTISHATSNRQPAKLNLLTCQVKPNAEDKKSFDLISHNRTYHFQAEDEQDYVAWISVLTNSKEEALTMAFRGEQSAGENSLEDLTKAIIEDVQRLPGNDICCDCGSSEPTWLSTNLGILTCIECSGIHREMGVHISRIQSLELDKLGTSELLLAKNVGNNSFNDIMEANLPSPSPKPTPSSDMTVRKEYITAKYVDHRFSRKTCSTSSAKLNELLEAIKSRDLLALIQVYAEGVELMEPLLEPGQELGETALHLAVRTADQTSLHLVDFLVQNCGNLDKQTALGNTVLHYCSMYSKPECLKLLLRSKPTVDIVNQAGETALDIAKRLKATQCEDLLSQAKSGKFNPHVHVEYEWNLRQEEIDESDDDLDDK
PREPL inhibitor: PREPL enzyme inhibitors, primary screen, biochemical, fluorescence polarization; Prolyl endopeptidase-like (Homo sapiens), Q4J6C6; recombinant PREPL, fluorescence polarization activity-based probe; inhibition, % at 5.96 µM; 320,000 compounds, 0.68% hits; AID 2751, 2010; in the data active = inhibition above about 43%;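 note: 0% = enzyme with DMSO and 100% = wells lacking enzyme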
IDE cell inh: human IDE inhibitors in live cells, primary screen, fluorescence polarization, HEK cells, FAbetaB substrate; 320,000 compounds, 0.41% hits; Insulin-degrading enzyme (Homo sapiens), P14735; FAbetaB cleavage; inhibition, % at 5.59 µM;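 active = percent inhibition above the average of all tested compounds plus 3 SD, set per screening campaign, cut at about 16% in these data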;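 note: IDE supplied by intact live HEK cells; FP after avidin binding of uncleaved biotin substrate so inhibition keeps polarization high; 0% = DMSO wells and 100% = 60 µM reference IDE inhibitor Ii1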
ASAP1 GAP conf: ASAP1 GAP activity inhibitors, confirmation, biochemical, fluorescence polarization, human, triplicate. 620 compounds, 37% hits. ASAP1-stimulated Arf1 GTPase, GDP fluorescence polarization. inhibition, % at 16.5 µM. shares compounds with ASAP1 GAP inh. AID 624431, 2012;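 active = mean inhibition over triplicates exceeds the hit threshold derived for the earlier primary screening run, cut at about 25% in these data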
ARFGAP1 confirm: ARFGAP1 inhibitor hit confirmation, biochemical, fluorescence polarization, triplicate; shares compounds with ARFGAP1 inhibitor; ARFGAP1-stimulated ARF1 GTP hydrolysis, GDP tracer FP; inhibition, % at 16.5 µM; 890 compounds, 30% hits; AID 651608, 2012;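 active = average inhibition over triplicates above the hit cutoff set in the earlier primary screen, cut at about 25% in these data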;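 note: 0% = Arfgap1 plus ARF1-GTP with DMSO and 100% = wells lacking Arfgap1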
* = called active by the depositor; . = no result given.

SMILES | ARFGAP1 inhibitor | IDE cell activ | ASAP1 GAP inh | PREPL inhibitor | IDE cell inh | ASAP1 GAP conf | ARFGAP1 confirm
COC(=O)c1cc2c(-c3ccccc3)c(C)c3ccccn3c-2c1C(=O)OC | 2 | 3 | -12 | 16 | -1 | . | .
Cc1nc2nc(-c3cccs3)[nH]c2cc1Br | 10 | 2 | 5 | -4 | 1 | . | .
CN(Cc1ccccc1F)C(=O)CN1c2cccc3cccc(c23)S1(=O)=O | 29* | 1 | 30* | -8 | 3 | 41* | 51*
O=S(=O)(N[C@H](CO)c1ccccc1)c1ccc(Br)cc1F | -3 | 0 | 14 | . | . | . | .
Cc1ccccc1NC(=O)NCc1cccnc1 | -6 | 3 | 10 | 8 | 5 | . | .
CCOc1ccc(CCNC(=O)C(C)N2C(=O)CC(C)(C)Sc3ccccc32)cc1 (configuration not stated) | -2 | 0 | -3 | 22 | 4 | . | .
COc1cc(/C=C/C(=O)Nc2ccc3nc4n(c(=O)c3c2)CCCC4)cc(OC)c1OC | 25* | 0 | 27* | 16 | 0 | 43* | 38*
C[n+]1c(-c2ccc(C=NNC(=O)c3ccc(C(=O)NN=Cc4ccc(-c5cn6ccccc6[n+]5C)cc4)cc3)cc2)cn2ccccc21 | 66* | 0 | 42* | . | . | 50* | 90*
O=C(NCc1ccccc1)c1cccnc1Sc1ccccc1 | -2 | 0 | 7 | -10 | 0 | . | .
O=C(Nc1ccc(-c2cc3ccccc3oc2=O)c(Cl)c1)c1cccnc1 | 62* | -4 | 46* | -10 | -1 | 59* | 82*
Cc1cc(C)cc(-c2nnc(SCC(=O)N3CCN(C(=O)c4ccco4)CC3)o2)c1 | 3 | -1 | -12 | -22 | -2 | . | .
COC(=O)c1ccccc1NC1=C/C(=N\S(=O)(=O)c2cccs2)c2ccccc2C1=O | 11 | 0 | 35* | 24 | 1 | 6 | .
Cc1cc(N2CCN(C)CC2)nc2ccc(NC(=O)CCC3CCCC3)cc12 | 24 | 2 | 28* | 8 | 0 | 39* | .
COc1ccc(-c2cc(NC=O)c3ncc(-c4ccc(C(C)=O)cc4)n3c2)cc1OC | 28* | . | 45* | . | . | 61* | 50*
COc1ccc2nc(C)cc(N3CCC(C(N)=O)CC3)c2c1 | 14 | -3 | 4 | 0 | -6 | . | .
COc1ccc([N+](=O)[O-])cc1NC(=O)c1ccc(Br)s1 | 36* | 2 | 38* | -8 | 3 | 54* | 68*
NNC(=O)c1ccccc1CO | . | . | . | 1 | 6 | . | .
COc1cc(OC)cc(C(=O)NNC(=O)CN2C(=O)NC(C)(c3ccccc3)C2=O)c1 (configuration not stated) | 22 | 2 | 2 | -4 | 3 | . | .
O=C(NCc1ccncc1)c1ccccc1Nc1ccc(SC(F)F)cc1 | 2 | -16 | 28* | 29 | 4 | 15 | .
Cn1c(=O)c2cc(NCc3ccccc3)nnc2n(C)c1=O | 28* | 5 | 44* | 36 | 1 | 9 | 0
O=C1NN(c2ccc(Cl)c(Cl)c2)C(=O)/C1=C/c1cccc(OC(=O)c2cccs2)c1 | . | . | . | 42 | 0 | . | .
COC(=O)C1CCN(C(=O)COC(=O)c2cc(-c3ccccc3)nc3ccc(OC)cc23)CC1 | . | -1 | . | -24 | 2 | . | .
COc1ccc(/C=N\NC(=O)c2cc3c(ccc4ccccc43)o2)cc1O | 28* | -3 | 72* | . | . | 96* | 76*
CCCCN(CC)CCCNC(=O)c1cc2c(-c3ccc(OC)c(OC)c3)nn(C)c2s1 | 27* | 3 | 34* | 34 | -1 | 72* | 74*
COc1ccc(-n2nnnc2SCC(=O)c2ccc3c(c2)OCCO3)c(OC)c1 | 59* | -3 | 53* | 2 | 2 | 51* | 135*
SMILES | ARFGAP1 inhibitor | IDE cell activ | ASAP1 GAP inh | PREPL inhibitor | IDE cell inh | ASAP1 GAP conf | ARFGAP1 confirm
COc1ccc(/C=C2\Oc3cc(OCC(=O)N4CCC(C(=O)O)CC4)ccc3C2=O)c(OC)c1OC | 31* | 23* | 32* | -6 | -15 | 35* | 41*
O=C(Nc1ccc(-c2nc3ccc(NC(=O)c4cccs4)cc3[nH]2)cc1)c1cccs1 | 73* | 3 | 37* | 11 | 5 | 74* | 124*
COc1cccc(/C=C2\Oc3cc(OCC(=O)N4CCCC4)ccc3C2=O)c1OC | 4 | 2 | 12 | 1 | 3 | . | .
COc1ccc(/C=N/NC(=O)c2cc3c(ccc4ccccc43)o2)cc1OC | 76* | 2 | 102* | . | . | 115* | 82*
COC(=O)c1ccc(CNC(=O)C2CCC(=O)N(CCN3CCOCC3)C2)cc1 (configuration not stated) | 2 | 4 | 3 | . | . | . | .
CCOC(=O)/C(=C\Nc1ccc(OCc2ccccc2)cc1)NC(=O)c1ccccc1 | 0 | . | -8 | . | . | . | .
COc1ccc(/C=C/C(=O)Nc2ccc(S(=O)(=O)N3CCOCC3)cc2)c(OC)c1 | 9 | 4 | 15 | 7 | -6 | . | .
COc1ccc(-c2csc(NC(=O)c3ccccc3NS(=O)(=O)c3ccc(F)c(F)c3)n2)cc1 | 10 | 2 | 29* | 14 | -5 | 24 | .
Cc1ccc(S(=O)(=O)CCC(=O)Nc2ccccc2Br)cc1 | 3 | 3 | -5 | 11 | 1 | . | .
COc1cc(/C=C(\C#N)c2nn(CCO)c(N)c2C#N)cc(OC)c1OC | 2 | 3 | 1 | 3 | 2 | . | .
Cc1ccc(Cl)c2sc(NC(=O)C3=COCCO3)nc12 | 8 | -1 | 27* | 1 | 0 | 14 | .
COCCNC(=O)C1CCCN(S(=O)(=O)c2ccc3c(c2)CC(C)N3C(=O)C2CC2)C1 (configuration not stated) | -12 | -5 | -7 | 3 | 8 | . | .
Cc1ccc(Nc2cc(C)c3c(O)cccc3n2)cc1C | 9 | 6 | 30* | 24 | 5 | 18 | .
CC(=O)c1cccc(NC(=O)c2cccc3c(-c4cccnc4)coc23)c1 | 26* | . | 35* | . | . | 26* | 29*
O=C(O)CSc1cc(NS(=O)(=O)c2cccc([N+](=O)[O-])c2)c2ccccc2c1O | 25* | -7 | 28* | . | . | 14 | -9

Source: PubChem
